Runt-SMMHC FRET: blocks binding of human RUNX1 Runt domain to CBFb-SMMHC | Q01196+Q13951 | Cerulean-Runt/Venus-CBFb-SMMHC FRET ratio 530/480, 1 h | inhibition, % at 20 µM | hit rate 0.74% among 220,000 | AID 1434;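 active means mean inhibition across duplicate retests at 20 µM reaching about 50%, limit read from the data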;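 further: 0% = DMSO wells and 100% = wells with excess untagged CBFb-SMMHC; inhibitors lower the FRET ratio by blocking Runt binding to CBFb-SMMHC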
Hck-Nef inh: inhibitors of human Hck kinase activated by Nef | P08631 | Recombinant Hck-YEEI plus Nef, Z-Lyte FRET kinase assay | inhibition, % at 20 µM | hit rate 0.68% among 220,000;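 active means Hck-Nef kinase inhibition above about 50%, limit read from the data; inactive means inhibition below that limit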;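 further: 0% = DMSO with Hck plus Nef and 100% = Hck alone without Nef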
Tb hexokinase: T. brucei hexokinase 1 inhibition | inhibition, % at 10 µM | recombinant TbHK1, G6PDH-coupled NADH A340 | hit rate 0.11% among 220,000;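 active means inhibition of 50% or more in the single-dose primary screen; inactive means inhibition below 50%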
RanGTP-Imp inh: inhibitors of RanGTP-importin-beta interaction, primary screen, biochemical, FRET, CFP-Ran, YFP-importin-beta, homogeneous; cell-free CFP-Ran/YFP-importin-beta FRET ratio; inhibition, % (concentration not given with the values); hit rate 1.1% among 300,000; AID 2216;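 active means more than half of the replicate wells show a fall in the fluorescence ratio signal beyond about 16%, limit read from the data, passing the limit was not always enough; inconclusive means exactly half of the replicate wells pass the set limit; inactive means fewer than half of replicates pass the limit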;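 further: 0% = DMSO wells and 100% = Ran loaded with GDP instead of GTP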
p97 ATPase inh: human p97 ATPase inhibition; P55072; recombinant p97 ATPase, Kinase-Glo ATP luminescence, 3 h; inhibition, % at 8 µM; hit rate 0.42% among 220,000; AID 1481; in the data active means inhibition above about 15%;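 further: 0% = DMSO vehicle and 100% = wells lacking enzyme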
Target sequence (P55072 whole entry, looked up): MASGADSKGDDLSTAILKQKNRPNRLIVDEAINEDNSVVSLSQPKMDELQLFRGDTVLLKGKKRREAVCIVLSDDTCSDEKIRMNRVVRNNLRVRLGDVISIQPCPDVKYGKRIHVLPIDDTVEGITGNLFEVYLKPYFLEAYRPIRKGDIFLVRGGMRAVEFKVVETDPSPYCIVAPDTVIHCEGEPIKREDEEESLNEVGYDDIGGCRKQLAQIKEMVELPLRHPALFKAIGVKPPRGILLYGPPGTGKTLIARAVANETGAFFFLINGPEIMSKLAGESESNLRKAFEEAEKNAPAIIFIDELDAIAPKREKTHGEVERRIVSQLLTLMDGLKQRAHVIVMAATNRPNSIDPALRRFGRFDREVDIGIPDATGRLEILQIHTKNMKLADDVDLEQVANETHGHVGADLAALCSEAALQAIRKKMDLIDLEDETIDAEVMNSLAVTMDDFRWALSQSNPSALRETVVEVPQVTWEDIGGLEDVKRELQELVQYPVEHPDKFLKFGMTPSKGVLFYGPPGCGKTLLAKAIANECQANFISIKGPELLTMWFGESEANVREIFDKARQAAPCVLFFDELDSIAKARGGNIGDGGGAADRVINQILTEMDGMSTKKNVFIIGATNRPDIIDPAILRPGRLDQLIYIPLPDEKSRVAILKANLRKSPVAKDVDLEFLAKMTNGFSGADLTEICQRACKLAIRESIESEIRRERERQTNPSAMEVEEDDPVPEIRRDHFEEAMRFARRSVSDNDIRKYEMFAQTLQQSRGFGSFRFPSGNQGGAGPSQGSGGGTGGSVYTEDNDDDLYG
Runt-CBFb FRET: inhibitors of human RUNX1 Runt domain binding to CBFb. Q01196+Q13951. Cerulean-Runt/Venus-CBFb FRET ratio 530/480, 1 h. inhibition, % at 20 µM. hit rate 0.46% among 220,000;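 active means inhibition over about 50% at 20 µM in the single-dose screen, limit read from the data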;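 further: 0% = DMSO wells and 100% = excess unlabeled CBFb competitor control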
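System: Cerulean-labeled Runt domain protein | Quantity: 100 nM of each labeled protein | Schedule: 1 h compound exposure, room temperature | Detection: Fluorescence energy transfer, 422 nm excitation, 530/480 nm emission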
* hit, by the source's call; ? = inconclusive; nt = no result given. Most compounds without a hit are left out; they make up all but 2.1% or so of the library.

SMILES	Runt-SMMHC FRET	Hck-Nef inh	Tb hexokinase	RanGTP-Imp inh	p97 ATPase inh	Runt-CBFb FRET
C=CCn1c(=O)c(C#N)cc2c(=O)n3ccccc3nc21	79*	155*	-4	75*	3	10
CCn1c(SCc2ccc(Cl)cc2Cl)nc2nc3c(cc2c1=O)CCCC3	-3	1	-8	1	0	-3
CC1Cc2ccccc2N1C(=O)c1cc2c(=O)n3ccccc3nc2n1C (stereo unspecified)	4	12	-25	0	-1	0
Cc1ccc(-c2ccc(NC(=O)C3C4C=CC(C4)C3C(=O)O)cc2)o1 (stereo unspecified)	5	2	0	30*	0	8
Clc1ccccc1C1=CC(c2ccco2)n2ncnc2N1 (stereo unspecified)	81	16	-25	43*	-2	10
CC(C)(C)c1cc(/C=C2\NC(=O)NC2=O)cc(C(C)(C)C)c1O	nt	nt	nt	-2	nt	nt
CCn1c(/C=C/c2cccc([N+](=O)[O-])c2)nc2ccccc2c1=O	-4	0	-8	0	-4	-2
N#CC1=C(N)SC(N)=C(C#N)C1CCC1CCCCC1	35	4	3	51*	-8	22
Cc1cc2c(cc1S(=O)(=O)CCC(=O)N(C)C1CCCCC1)OCC(=O)N2	nt	nt	nt	1	nt	nt
Nc1c(C(=O)NC2CCCCC2)c2nc3ccccc3nc2n1/N=C/c1ccco1	52*	nt	nt	nt	nt	17
CC(Cc1ccco1)NC(=O)c1cccc(S(=O)(=O)N(C)C)c1 (stereo unspecified)	nt	nt	nt	-3	nt	nt
Cc1ccccc1N1CCN(C(=S)c2ccc([N+](=O)[O-])cc2)CC1	27	9	5	26*	5	35
COc1ccc(-c2cc3ccc(O)cc3oc2=O)cc1OC	nt	nt	nt	106*	nt	nt
CCCCn1c(N)c(N2CCOCC2)c(=O)n(CC(=O)NC(C)c2ccccc2)c1=O (stereo unspecified)	2	16	-1	27*	0	2
CCOC(=O)NC(Nc1ccc(OC)cc1)(C(F)(F)F)C(F)(F)F	1	5	12	5	1	0
Cc1sc(NC(=O)C2CCCCC2)c(C#N)c1-c1ccccc1	-4	1	2	1	-4	2
COC(=O)CCC(=O)Nc1cccc(Br)c1	4	18	6	1	3	-2
CCCCc1nc(SCC(=O)Nc2ccc(S(N)(=O)=O)cc2)n[nH]1	2	9	2	1	0	-1
COc1cc(-c2nc3cnccn3c2NC(C)(C)CC(C)(C)C)ccc1O	nt	nt	nt	-1	nt	nt
COc1ccc(CCNC2CC(=O)N(CCc3ccccc3)C2=O)cc1OC (stereo unspecified)	-2	-1	0	?	-5	1
Cc1cc(/C=C2\SC(=S)N(C)C2=O)c(C)n1-c1cccc(O)c1	-48	-9	-6	36*	-1	-15
CCC1CCc2c(sc(NC(=O)c3cnccn3)c2C(N)=O)C1 (stereo unspecified)	nt	nt	nt	0	nt	nt
N#Cc1cc2c(=O)n3ccccc3nc2n(-c2ccc(Cl)cc2)c1=O	90*	173*	-6	nt	2	47
COC(=O)c1c(Cl)c2n3ccccc3c(C)c(-c3ccccc3)c-2c1C(=O)OC	-7	2	-12	19*	-2	1
O=C(NCCc1ccccc1)c1nccc2ccccc12	nt	nt	nt	-2	nt	nt
SMILES	Runt-SMMHC FRET	Hck-Nef inh	Tb hexokinase	RanGTP-Imp inh	p97 ATPase inh	Runt-CBFb FRET
Cc1ccc(C(=O)NNc2nc3ccccc3nc2C(F)(F)F)cc1	-3	0	-5	3	-1	4
COc1cc(C2C(C#N)=C(N)Oc3cc(O)ccc32)cc(OC)c1OC (stereo unspecified)	-19	2	1	69*	1	12
COc1cc(C(=O)NCC(=O)NCCN2C(=O)S/C(=C\c3ccccc3Cl)C2=O)cc(OC)c1OC	nt	nt	nt	-1	nt	nt
Cc1cc2cc(CNS(=O)(=O)c3ccc4ccccc4c3)ccc2n1C	-10	5	10	0	0	2
O=C(Cn1cnc2scc(-c3cccc([N+](=O)[O-])c3)c2c1=O)NCc1ccco1	-4	54*	0	-1	3	2
CCN(CC)c1ccc2ccc(=O)oc2c1	92*	114*	-1	95*	6	39
Cc1ccc(S(=O)(=O)NCc2cccnc2)cc1	nt	nt	nt	-6	nt	nt
Cn1c(SCC(=O)NCc2ccc(F)cc2)nc2c([nH]c3ccccc32)c1=O	-3	9	-5	5	2	2
N=c1oc2c3c4c(cc2cc1C(=O)Nc1ccccc1)CCCN4CCC3	61*	1	0	133*	12	32
CCCCCCc1cc2cc(S(=O)(=O)c3ccc(F)cc3)c(=O)oc2cc1O	63*	120*	-6	167*	2	19
Cc1cc(C)c2c(N)c(C(=O)Nc3ncc(C)s3)sc2n1	95*	15	-19	nt	-6	65*
COc1ccc(C(=O)NCC(=O)OCC(=O)c2ccc3c(c2)OCCO3)cc1	-5	32	-12	0	-5	1
O=C(Cc1ccc(F)cc1)Nc1nnc(SCC(=O)NC2CCCC2)s1	-1	15	-2	27*	3	0
CCN1/C(=C2/SC(=S)N(NC(C)=O)C2=O)Sc2ccccc21	nt	nt	nt	-74	nt	nt
COc1ccc(-c2nc3ccc(C(=O)NCC(OC)OC)cc3nc2-c2ccc(OC)cc2)cc1	3	8	-6	16*	-4	4
CCCC(=O)Nc1nn(C)c2nc3c(C)cccc3cc12	39	8	0	31*	-2	20
CCN1CCc2c(sc(NC(=S)NC(=O)c3ccc(Cl)cc3)c2C(N)=O)C1	60*	-22	-30	81*	7	119*
CCOC(=O)c1c(NC(=O)CSc2ncccn2)sc2c1CC(C)(C)NC2(C)C	nt	nt	nt	0	nt	nt
Cc1cccn2c(=O)c(/C=C3\SC(=S)NC3=O)c(NCCCN3CCOCC3)nc12	-67	-12	-24	35*	13	26
NC(=O)COc1c(-c2ccco2)oc2ccccc2c1=O	-17	-49	-9	4	3	0
C=CCOc1c(Br)cc(C2C3=C(CCCC3=O)N(C)C3=C2C(=O)CCC3)cc1OCC	nt	53*	-11	101*	-4	96*
COC(=O)c1cc2c(-c3ccccc3)c(C)c3ccccn3c-2c1C(=O)OC	9	6	-33	27*	5	9
CCOC(=O)N1CCC(NC(=O)C2=CCN(S(=O)(=O)c3ccc(OC)cc3)CC2)CC1	-1	10	-12	-2	0	0
CSc1nc(NCc2ccco2)c2sc3nc(C(C)C)c4c(c3c2n1)CC(C)(C)OC4	-9	0	-29	3	-3	-7
COc1cccc(-n2cc(CNCc3cn(C)nc3-c3ccccc3F)cn2)c1	-2	-6	-5	64*	-4	0
CCCCCCOC(=O)C(C#N)c1nc2ccccc2nc1N1CCN(CC)CC1 (stereo unspecified)	15	1	-3	0	-2	12
